Measured values pooled from the literature.
Target: Tyrosine-protein kinase Fes/Fps (FES, Homo sapiens, UniProt P07332)

Structure (SMILES)	assay	conditions	measurement	result
Cn1cc(-c2cccc(N3CCc4c(sc5c4CC(C)(C)C5)C3=O)c2CO)cc(Nc2ccncn2)c1=O	enzyme activity, inhibitor	1 µM	inhibition	4%
Nc1ncc(-c2nc(N3CCOCC3)nc(N3CCOCC3)n2)c(C(F)F)n1	binding, competition with immobilised ligand	10 µM	remaining binding	91%
O=c1[nH]c2ccccc2n1C1CCN(Cc2ccc(-c3[nH]c4cc5ncnc5cc4nc3-c3ccccc3)cc2)CC1	cell-free assay	0.5 µM	remaining signal	101%
C#Cc1n[nH]c2c(-c3cn([C@@H](C)c4ccccc4)c(=O)[nH]c3=O)cc(F)cc12	enzyme activity, inhibitor	0.1 µM	inhibition	7.4%
c1ccc(C(NCCNC(c2ccccc2)c2ccccc2)c2ccccc2)cc1	enzyme activity, inhibitor	10 µM	inhibition	-2%
C#Cc1n[nH]c2c(-c3cn(C(C)c4ccccn4)c(=O)[nH]c3=O)cc(F)cc12 (stereo not drawn)	enzyme activity, inhibitor	1 µM	inhibition	5.3%
C[C@H](C(=O)N[C@H]1COc2ccccc2[C@@H]1S(C)(=O)=O)c1ccc(F)cc1	enzyme activity, inhibitor	10 µM	inhibition	-14%
COc1ncccc1-c1cnn2ccc(N3CCN(C(=O)OC(C)C)CC3)nc12	binding, competition with immobilised ligand	1 µM	remaining binding	100%
Cn1cc(-c2cc(F)cc(N3CCn4c(cc5c4CCCC5)C3=O)c2CO)cc(Nc2ccc(N3CCN(C4COC4)CC3)cn2)c1=O	enzyme activity, inhibitor	0.1 µM	inhibition	9%
Cn1cncc1[C@@](O)(COc1ccc(C#N)cc1-c1ccc(OC(F)(F)F)cc1)c1ccc(C#N)cc1	cell-free assay, competition with immobilised ligand	1 µM	remaining binding	100%
CC(C)(C)c1cc(C=C(C#N)C#N)cc(Br)c1O	enzyme activity, inhibitor	0.5 µM	remaining activity	105%
Cc1nn(C)cc1-c1nc2c(N3CCN(Cc4ccc(Cl)cc4)CC3)c(Cl)cnc2[nH]1	binding, competition with immobilised ligand	1 µM	remaining binding	100%
